How the values were obtained:
Format in all cases: cell-based
[1] = tested on: eIF4E phosphorylation (MNK1/2 activity) in MDA-MB-231 cells; assay: western blot of eIF4E phosphorylation; conditions: for inhibition of eIF4E phosphorylation: MDA-MB-231 cells, 24 h, western blot
In short: (§1)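 MDA-MB-231 cells were grown in DMEM with 10% heat-inactivated FBS and penicillin/streptomycin, seeded at 6000 cells/cm² 24 h before treatment. DMSO was kept below 0.5%, with DMSO as negative control. Immunoblotting used ECL detection, with β-actin (1:20 000) probed.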

[2] = tested on: MNK1 phosphorylation at T209/214 in MDA-MB-231 cells; assay: western blot of MNK1 phosphorylation at T209/214 in MDA-MB-231 cells; conditions: MDA-MB-231, 24 h
In short: as §1

[3] = tested on: MDA-MB-231 cells; assay: crystal violet growth assay, MDA-MB-231; conditions: MDA-MB-231, 72 h, up to 200 nM
In short: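 Cells kept in DMEM (4.5 g/L glucose) with 10% heat-inactivated FBS and penicillin/streptomycin at 37 °C, 5% CO2. Seeded at 6000 cells/cm², treated 24 h later for 72 h; DMSO kept below 0.5%, DMSO as negative control. Fixed 30 min in 4% formaldehyde, PBS washes, stained 15 min with 0.5% crystal violet, dye dissolved in 15% AcOH, OD 595 nm. Three independent experiments, standard deviation.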

[4] = molecular target: MNK1-eIF4G interaction in HEK-293 cells (Homo sapiens, UniProt Q9BUB5); assay: immunoprecipitation of endogenous eIF4G, MNK1-eIF4G interaction in HEK-293 cells; conditions: HEK-293, 20 μM EB1 or 100 nM eFT508, UV irradiation and 40 min recovery
Sequence of MNK1-eIF4G interaction in HEK-293 cells (Q9BUB5 1-424 isoform Q9BUB5-2): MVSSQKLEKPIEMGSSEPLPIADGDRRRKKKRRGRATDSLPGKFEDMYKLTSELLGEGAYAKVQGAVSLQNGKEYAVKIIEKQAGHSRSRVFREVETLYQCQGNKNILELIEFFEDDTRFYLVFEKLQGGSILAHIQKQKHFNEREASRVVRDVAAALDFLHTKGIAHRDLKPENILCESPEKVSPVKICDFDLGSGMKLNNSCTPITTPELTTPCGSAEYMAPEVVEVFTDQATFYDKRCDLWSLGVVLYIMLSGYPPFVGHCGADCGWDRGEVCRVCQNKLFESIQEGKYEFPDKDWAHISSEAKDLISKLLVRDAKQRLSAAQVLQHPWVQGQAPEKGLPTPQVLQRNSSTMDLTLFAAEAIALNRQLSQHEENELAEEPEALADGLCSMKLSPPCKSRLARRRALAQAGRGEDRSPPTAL
In short: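 HEK-293 cells were treated 24 h with DMSO or inhibitor, then UV-irradiated (60 J/m²) and recovered 40 min at 37 °C. Anti-eIF4G was bound to protein A beads (4 h, 4 °C), then incubated overnight at 4 °C with about 2 mg precleared lysate. Beads were washed, boiled 5 min at 95 °C, and probed for MNK1 by immunoblot.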

| effect on interaction between MNK1 and eIF4G [4] | SMILES | inhibition of eIF4E phosphorylation after UV stimulation ([1]; MDA-MB-231, pretreatment with inhibitor, UV irradiation, 40 min recovery) | inhibition of eIF4E phosphorylation [1] | inhibition of eIF4E phosphorylation ([1]; listed as EB1) | effect on activating phosphorylation of MNK1 at T209/214 [2] | effect on cell growth [3] |
| --- | --- | --- | --- | --- | --- | --- |
|  | Nc1n[nH]c2nc(-c3ccccc3)cc(-c3ccccc3)c12 [6b, 4,6-Diphenyl-1H-pyrazolo[3,4-b]pyridin-3-amine] | strongly inhibited eIF4E phosphorylation | clear inhibition of eIF4E phosphorylation | more potent than CGP5738 but less active than the eFT508 |  |  |
|  | Nc1ncnc2[nH]nc(Nc3ccc(F)cc3)c12 [CGP57380 (2), CGP57380] |  |  |  | strongly induced phosphorylation of MNKs at T209/214 |  |
| strongest interaction of eIF4G with MNK1 | Cc1cc(Nc2cc(N)ncn2)c(=O)n2c1C(=O)NC21CCCCC1 [eFT508 (3), eFT508] |  | complete inhibition of eIF4E phosphorylation can be already observed at low nanomolar concentrations |  | strongly induced phosphorylation of MNKs at T209/214 | not able to inhibit the growth |
